We go through 26 compounds from ChEMBL document CHEMBL3227919, “Development of ethyl 3,4-dihydro-4-oxopyrimido[4,5-b]quinoline-2-carboxylate, a new prototype with oral antiallergy activity” (1979).

Calls of active or inactive are those of the source. The rule behind the calls is not given here.

For experiment [1], the system named is Rattus norvegicus. As to the kind of experiment: Antiallergic activity in Wistar Charles River rat assessed as inhibition of histamine-induced passive cutaneous anaphylaxis at 1 mg/kg, iv relative to control. In kind it is functional.
Experiment [2] deals with Rattus norvegicus. As to the kind of experiment: Antiallergic activity in Wistar Charles River rat assessed as inhibition of histamine-induced passive cutaneous anaphylaxis at 100 mg/kg, po relative to control. In kind it is functional.
For experiment [3], the system named is Rattus norvegicus. As to the kind of experiment: Antiallergic activity in Wistar Charles River rat assessed as inhibition of histamine-induced passive cutaneous anaphylaxis at 10 mg/kg, po relative to control. The format is functional.
Experiment [4] has as its system Rattus norvegicus. As to the kind of experiment: Antiallergic activity in Wistar Charles River rat assessed as inhibition of histamine-induced passive cutaneous anaphylaxis at 30 mg/kg, po relative to control. In kind it is functional.
Experiment [5] relates to Rattus norvegicus. As to the kind of experiment: Antiallergic activity in Wistar Charles River rat assessed as inhibition of histamine-induced passive cutaneous anaphylaxis at 10 mg/kg, iv relative to control. In kind it is functional.
The subject of experiment [6] is Rattus norvegicus. As to the kind of experiment: Antiallergic activity in po dosed rat assessed as inhibition of passive cutaneous anaphylaxis. In kind it is functional.
The subject of experiment [7] is Rattus norvegicus. As to the kind of experiment: Antiallergic activity in po dosed rat assessed as inhibition of antigen-induced passive cutaneous anaphylaxis. In kind it is functional.
For experiment [8], the system named is Rattus norvegicus. As to the kind of experiment: Antiallergic activity in po dosed rat assessed as inhibition of antigen-induced passive cutaneous anaphylaxis relative to DSCG. The format is functional.
The subject of experiment [9] is Homo sapiens. As to the kind of experiment: Antiallergic activity in po dosed human assessed as concentration required to inhibit antigen-induced clinical asthma. The format is functional.
Experiment [10] concerns Rattus norvegicus. As to the kind of experiment: Antiallergic activity in Wistar Charles River rat assessed as inhibition of histamine-induced passive cutaneous anaphylaxis at 50 mg/kg, ip relative to control. In kind it is functional. The note with it: route intraperitoneal.
In experiment [11] the test system is Rattus norvegicus. As to the kind of experiment: Antiallergic activity in Wistar Charles River rat assessed as inhibition of histamine-induced passive cutaneous anaphylaxis at 3 mg/kg, iv relative to control. In kind it is functional.
In experiment [12] the test system is Rattus norvegicus. As to the kind of experiment: Antiallergic activity in Wistar Charles River rat assessed as inhibition of histamine-induced passive cutaneous anaphylaxis at 30 mg/kg, iv relative to control. In kind it is functional.
The subject of experiment [13] is Rattus norvegicus. As to the kind of experiment: Antiallergic activity in po dosed Wistar Charles River rat assessed as inhibition of histamine-induced passive cutaneous anaphylaxis. The format is functional.
For experiment [14], the system named is Rattus norvegicus. As to the kind of experiment: Antiallergic activity in Wistar Charles River rat assessed as inhibition of histamine-induced passive cutaneous anaphylaxis at 0.1 mg/kg, iv relative to control. In kind it is functional.
The subject of experiment [15] is Rattus norvegicus. As to the kind of experiment: Antiallergic activity in Wistar Charles River rat assessed as inhibition of histamine-induced passive cutaneous anaphylaxis at 1 mg/kg, po relative to control. The format is functional.
Experiment [16] concerns Rattus norvegicus. As to the kind of experiment: Antiallergic activity in Wistar Charles River rat assessed as inhibition of histamine-induced passive cutaneous anaphylaxis at 3 mg/kg, po relative to control. The format is functional.
Experiment [17] has as its system Rattus norvegicus. As to the kind of experiment: Inhibition of carrageenan-induced foot edema in rat at 10 mg/kg, po. In kind it is functional, organism-based. Set-up: dose 10 mg/kg. For orientation: In the carrageenan paw model, swelling and tenderness develop within hours.
In experiment [18] the test system is Cavia porcellus. As to the kind of experiment: Inhibition of histamine-induced bronchoconstriction in guinea pig up to 100 mg/kg, po. The format is functional, organism-based. Further details: dose 100 mg/kg.
Experiment [19] has as its system Rattus norvegicus. As to the kind of experiment: Antiallergic activity in Wistar Charles River rat assessed as inhibition of histamine-induced passive cutaneous anaphylaxis at 30 mg/kg, ip relative to control. The format is functional. The note with it: route intraperitoneal.
Experiment [20] deals with Rattus norvegicus. As to the kind of experiment: Antiallergic activity in po dosed Wistar rat assessed as inhibition of ovalbumin-induced passive cutaneous anaphylaxis. In kind it is functional. The procedure, abridged: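 Male Charles River Wistar rats, 170-210 g. Reaginic egg-albumin antiserum was raised with Bordetella pertussis or Al(OH)3, then diluted to give a 15-mm wheal and injected intradermally (0.1 mL) into shaved back skin. After 48 h, drug or saline was given, then 2.5 mg Evans blue plus 5 mg egg albumin in saline. Each site was scored as diameter (mm) × dye-intensity grade (0.5-4), summed per group of 5 or 7 rats and compared with saline controls.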

The subject of experiment [21] is Rattus norvegicus. As to the kind of experiment: Antiallergic activity in po dosed Wistar rat assessed as inhibition of ovalbumin-induced passive cutaneous anaphylaxis relative to DSCG. The format is functional.
Experiment [22] concerns Homo sapiens. As to the kind of experiment: Antiallergic activity in po dosed human assessed as oral active dose. In kind it is functional.

By inhibition in vivo is commonly meant the relative decrease from the control value, in per cent. On to `O=C(O)c1nc2nc3ccccc3cc2c(=O)[nH]1`, for which the inhibition in vivo at 1 mg/kg in experiment [1] is 92%. For the same compound, the inhibition in vivo at 100 mg/kg in experiment [2] came to 96%. Moreover, the inhibition in vivo at 10 mg/kg in experiment [3] worked out at 0%. For the same compound, in [4], the inhibition in vivo at 30 mg/kg was 57%.
In the case of `O=C(O)c1nc2ccccc2c(=O)[nH]1`, the inhibition in vivo at 10 mg/kg in experiment [5] came to 52%.
One may read the ED50 as the midpoint of the dose-response relation. As to `COc1cccc2c(=O)c(CO)coc12`, the 50% effective dose (ED50) in experiment [6] was determined as 2 mg/kg.
In the case of `CCCOc1ccccc1-c1nc2[nH]nnc2c(=O)[nH]1` [ZAPRINAST], the ED50 in experiment [6] turned out to be 0.2 mg/kg.
Turning to `CCOC(=O)c1nc2cc(OC(=O)c3ccccc3)c(OC)cc2c(=O)[nH]1`, the inhibition in vivo at 10 mg/kg in experiment [5] came out at 14%.
As for `CCCc1c2c(c(O)c3c(=O)cc(C(=O)O)oc13)CCCC2` [PROXICROMIL], in experiment [7], the ED50 worked out at 15.5 mg/kg. For the same compound, in experiment [8], the “fold change (FC)” value came to 0.19. Also, the Activity in experiment [9] was 4.6 mg.
Turning to `O=C(O)c1nc2c(Br)cc(Br)cc2c(=O)[nH]1`, the inhibition in vivo at 50 mg/kg in experiment [10] was 0%.
`O=c1[nH]c(=O)c2cc3ccccc3nc2[nH]1`: in [11], the inhibition in vivo at 3 mg/kg worked out at 41%.
On to `CCOC(=O)c1nc2cc(OC)c(OC)cc2c(=O)[nH]1`, for which the inhibition in vivo at 30 mg/kg in [12] was found to be 80%. Also, the result in experiment [2] was inactive.
With `CCOC(=O)c1nc2c(C(F)(F)F)cc(Cl)cc2c(=O)[nH]1`, the inhibition in vivo at 10 mg/kg in experiment [5] was 0%.
As for `Cc1nc(O)c2cc3ccccc3cc2n1`, the inhibition in vivo at 3 mg/kg in [11] came to 15%.
As for `O=c1[nH]cnc2nc3ccccc3cc12`, the inhibition in vivo at 3 mg/kg in experiment [11] is 33%. The inhibition in vivo at 10 mg/kg in [5] was 4%.
Take `O=C(O)c1nc2ccc([N+](=O)[O-])cc2c(=O)[nH]1`: the inhibition in vivo at 30 mg/kg in [12] turned out to be 67%.
As to `O=C(O)CCc1nc2cc3ccccc3cc2c(=O)[nH]1`, in experiment [5], the inhibition in vivo at 10 mg/kg was determined as 7%.
As for `CCOC(=O)c1nc2ncccc2c(=O)[nH]1`, in [1], the inhibition in vivo at 1 mg/kg was 6%. The inhibition in vivo at 3 mg/kg in experiment [11] was determined as 66%. In addition, in [5], the inhibition in vivo at 10 mg/kg was determined as 96%. In addition, the outcome in experiment [2] was inactive.
Turning to `CCOC(=O)c1nc(O)c2cc3ccccc3nc2n1`, the ED50 in experiment [13] amounted to 3 mg/kg. Moreover, the inhibition in vivo at 1 mg/kg in experiment [1] amounted to 98%; in experiment [15], 12%. Moreover, the inhibition result in [5], in experiment [17] and in experiment [18] was “inactive” throughout. In [2], the inhibition in vivo at 100 mg/kg is 80%. The inhibition in vivo at 0.1 mg/kg in [14] was 47%. In addition, the inhibition in vivo at 3 mg/kg in experiment [16] was 53%. Further, in experiment [3], the inhibition in vivo at 10 mg/kg is 75%. Further, in [4], the inhibition in vivo at 30 mg/kg turned out to be 72%.
As for `CCOC(=O)CCc1n[nH]c2ccc(CC)cc2c1=O`, the ED50 in experiment [6] came out at 4 mg/kg.
Regarding `COc1cc2nc(C(=O)O)[nH]c(=O)c2cc1OC`, in experiment [12], the inhibition in vivo at 30 mg/kg was 69%. For the same compound, the result in [2] was inactive.
As to `CCc1ccc2occ(-c3nnn[nH]3)c(=O)c2c1`, in experiment [7], the ED50 was 7 mg/kg. The “fold change (FC)” value in experiment [8] is 4.
Consider `O=C(O)c1nc2cc3ccccc3cc2c(=O)[nH]1`, for which, in [1], the inhibition in vivo at 1 mg/kg stood at 14%. Also, the inhibition in vivo at 3 mg/kg in experiment [11] stood at 36%. The inhibition in vivo at 10 mg/kg in [5] amounted to 100%. For the same compound, the inhibition in vivo at 100 mg/kg in experiment [2] was 0%.
As to `O=c1[nH]cnc2cc3ccccc3cc12`, in experiment [11], the inhibition in vivo at 3 mg/kg was determined as 31%.
For `CCOC(=O)c1nc2cc3ccccc3cc2c(=O)[nH]1`, the inhibition in vivo at 100 mg/kg in [2] is 38%. The inhibition in vivo at 30 mg/kg in experiment [19] is 27%.
For the compound `Cc1cc2c(cc1C)C(=O)C([N+](=O)[O-])C2=O`, the ED50 in [20] was 1 mg/kg. Moreover, the “fold change (FC)” value in [21] is 25. The Activity in experiment [22] worked out at 2 mg/kg.
On to `O=C(O)c1nc2c(C(F)(F)F)cc(Cl)cc2c(=O)[nH]1`, for which, in [5], the inhibition in vivo at 10 mg/kg came out at 0%.
Turning to `O=C([O-])c1cc(=O)c2c(OCC(O)COc3cccc4oc(C(=O)[O-])cc(=O)c34)cccc2o1.[Na+].[Na+]` [CROMOLYN SODIUM], the ED50 in [13] turned out to be 1 mg/kg. Besides, the inhibition in vivo at 1 mg/kg in experiment [1] was 55%. In experiment [11], the inhibition in vivo at 3 mg/kg is 77%. The inhibition in vivo at 10 mg/kg in experiment [5] turned out to be 90%. Moreover, the inhibition in vivo at 30 mg/kg in experiment [12] amounted to 99%. For the same compound, in [2], the outcome was inactive. Moreover, in experiment [14], the inhibition in vivo at 0.1 mg/kg came out at 14%.
For the compound `O=C(O)c1cc(=O)c2cc3c(=O)cc(C(=O)O)[nH]c3c(Cl)c2[nH]1`, in [7], the 50% effective dose (ED50) is less than 25.5 mg/kg. In addition, the “fold change (FC)” value in experiment [8] is listed as 50.
